# Hits are enriched below; roughly 3.7% of the tested compounds scored in any of these assays.
# KCNQ1 block – human KCNQ1 channel inhibition | P51787 | CHO-K1 KCNQ1, FluxOR thallium flux fluorescence; stronger effect = higher value | B-score at 10 µM | actives 1.3% (n = 310,000) | AID 2642;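 active = compounds whose thallium flux B-score, printed positive for inhibition, exceeds three library SD while starting fluorescence stays within three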;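 note: channel opened by potassium depolarization with thallium stimulus after 20 min compound exposure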
# KCNQ1 pot – human KCNQ1 channel potentiation or activation. P51787. B-score at 10 µM. actives 0.35% (n = 310,000). CHO-K1 KCNQ1, thallium flux FluxOR fluorescence; stronger effect = higher value;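 active = fluorescence ratio B-score, a plate-corrected score, at least three library SD, with initial intensity B-score within 5 SD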
#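 assay system = KCNQ1-transfected CHO-K1 cells | medium = assay buffer with matched DMSO | probe or stimulus = depolarizing K+/Tl+ stimulus, K2SO4 and Tl2SO4 each 12.5 mM in 5x stock | dosing = single dose | incubation = dye 90 min, compound 20 min, room temperature | detection = kinetic FluxOR fluorescence, 10 s baseline plus 110 s post-stimulus | evaluation = ratio B score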
# KCNK9 inh – human KCNK9 channel inhibition. HEK293 KCNK9, FluxOR thallium flux fluorescence; stronger effect = lower value. actives 1.2% (n = 310,000). B-score at 10 µM. Q9NPC2. AID 488922;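 active = ratio B-score over 3 SD below the library mean, with starting fluorescence within 5 SD of its mean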;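 note: negative B-score means less thallium flux so channel inhibition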
# KCNK3 block – human KCNK3 channel inhibition, primary screen | O14649 | CHO-KCNK3 thallium flux, FluxOR fluorescence; stronger effect = lower value | B-score at 10 µM | actives 0.84% (n = 340,000) | AID 602410;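 active = B-score under library mean minus 4 SD, starting fluorescence ratio at most library mean plus 5 SD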;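 note: more negative B-score means stronger inhibition of thallium flux through KCNK3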
# hERG rescue – compounds protecting human hERG from proarrhythmic drug block | Q12809 | CHO-hERG, FluxOR thallium flux, dofetilide IC70 present | activation (rescue from dofetilide block), less the hit threshold, % at 10 µM | actives 0.51% (n = 310,000);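 active = activation above the mean of controls blocked by dofetilide plus 5 SD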;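 note: thallium influx through hERG after potassium depolarization seen as dye fluorescence rise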
# Kir21 inh – inhibitors of mouse Kir2.1 inward-rectifier potassium channel; P35561; HEK293-Kir2.1, FluxOR thallium flux fluorescence; stronger effect = lower value; B-score at 10 µM; actives 0.85% (n = 310,000); AID 1672;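 active = fluorescence ratio B-score at or below minus 3 SD of library scores, with starting-brightness B-score within 2 SD, cut at about -4.2 in these data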;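 note: channel flux triggered by added potassium and thallium sulfate stimulus; B-score of peak minus minimum fluorescence over baseline after thallium stimulus; more negative B-score means stronger Kir2.1 block with less thallium influx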
# Target sequence (P35561 whole entry, looked up): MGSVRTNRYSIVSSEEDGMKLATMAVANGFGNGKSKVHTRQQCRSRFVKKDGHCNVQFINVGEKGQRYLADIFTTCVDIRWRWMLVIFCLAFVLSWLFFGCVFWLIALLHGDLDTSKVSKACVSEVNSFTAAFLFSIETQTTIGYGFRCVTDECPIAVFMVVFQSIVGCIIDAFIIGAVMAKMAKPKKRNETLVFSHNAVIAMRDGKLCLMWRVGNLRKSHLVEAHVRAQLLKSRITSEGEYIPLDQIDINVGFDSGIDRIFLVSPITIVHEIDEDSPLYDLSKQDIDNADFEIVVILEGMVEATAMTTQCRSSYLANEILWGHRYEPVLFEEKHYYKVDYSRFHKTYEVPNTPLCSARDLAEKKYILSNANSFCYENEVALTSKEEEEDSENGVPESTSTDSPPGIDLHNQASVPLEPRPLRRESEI
# An asterisk follows results filed as active; i = inactive; · = no result given.
SMILES,KCNQ1 block,KCNQ1 pot,KCNK9 inh,KCNK3 block,hERG rescue,Kir21 inh
CC[n+]1ccccc1/C=C/c1ccc(N(C)C)cc1,8*,i,i,i,-32.7,-0.1
Cc1ccc2nc(C)c(CN3CCN(c4ccc([N+](=O)[O-])cc4Cl)CC3)n2c1,9*,i,i,i,-17.0,1.07
Cc1ccc(C2=CSC3=NS(=O)(=O)CCN23)cc1,i,9*,i,i,0.9,-1.54
Cc1ccc(-c2nc(CSCC(=O)N3CCN(c4ccccn4)CC3)c(C)o2)cc1,i,i,i,-8.91*,-18.2,-0.17
O=S(=O)(c1ccccc1)N1CCN(Cc2cc3c(cc2Br)OCCO3)CC1,·,·,·,i,·,·
CN(c1ccccc1)S(=O)(=O)c1ccc(Cl)c(C(=O)Nc2ccc(-c3nc4ccccc4[nH]3)cc2)c1,i,i,i,i,-17.5,0.06
CCN(CC)S(=O)(=O)c1ccc(Cl)c(C(=O)Nc2ccc(Cl)cc2[N+](=O)[O-])c1,i,i,-6.62*,i,-15.7,1.22
CCc1ccc2oc(=O)cc(CN(C)Cc3ccccc3)c2c1,i,i,i,i,-8.6,-0.98
COc1cc(S(=O)(=O)NCC2COCCO2)ccc1-n1cnnn1 (configuration not stated),i,i,i,i,5.8*,-0.01
Cn1c(-c2ccc(Cl)nc2)nc2cc(Cl)ccc21,i,i,i,i,-6.8,0.66
C#CCNC(=O)C1=C[C@@H](c2ccc(Br)cc2)C[C@@H](OCc2ccc(CO)cc2)O1,i,i,i,i,-11.1,-0.36
Nn1c(SCc2ccccc2F)nnc1-c1ccncc1,i,i,i,i,-3.6,0.89
C/C(CCc1oc2c(Br)cc(Br)cc2c1-c1ccc(C)o1)=N\O,i,15*,i,i,-10.9,1.3
O=C(CCSc1nnc(-c2ccco2)o1)N1CCOCC1,i,i,i,i,5.7*,-0.37
CCCN(C(=O)c1ccc(N(C)S(=O)(=O)c2ccc(C)cc2)cc1)C1CCS(=O)(=O)C1 (configuration not stated),i,i,i,i,-12.6,0.29
Cc1ccc(C(C)C)c(OCCN)c1,i,i,i,i,-3.8,-0.6
O=C(/C(=C/O)N=Nc1ccccc1)c1ccncc1,i,i,-7.59*,i,-7.8,-1.35
CC(=O)Nc1ccc(SCC(=O)NC(=O)c2ccc(S(=O)(=O)N(C)C)cc2)cc1,·,·,·,i,·,·
O=C1C(Cl)=C(N2CCC(C(=O)O)CC2)C(=O)c2ccccc21,6*,i,i,i,-19.5,-0.09
CCN(c1cccc(C)c1)S(=O)(=O)c1cnc[nH]1,i,i,i,i,5.3*,-3.38
O=C(Nc1cccc2c1[nH]c1ccccc12)C(F)(F)F,6*,i,i,i,-3.3,2.61
CCC(NC(=S)NC1CCCCC1)c1ccc(C(C)C)cc1 (configuration not stated),10*,i,i,i,-9.3,0.88
CCOC(=O)C1C(c2ccccc2)C(C(=O)OCC)C1c1ccccc1 (configuration not stated),i,i,i,i,5.7*,1.15
Fc1ccc(C2=Nc3cccc4cccc(c34)N2)cc1,i,i,i,i,-1.1,-0.07
CCOc1cc(CNC2CCCC2)cc(Cl)c1OCc1ccc(F)cc1,i,i,i,i,-14.7,-11.1*
COc1ccc(/C=N/NC(=O)c2nc(-c3ccccc3)cc(-c3ccccc3)n2)cc1,10*,i,-7.13*,i,-10.4,0.09
COC(=O)CCc1c(C)c(C(=O)c2cc(OC)c(OC)c(OC)c2)c2ccccn12,i,i,i,i,-11.1,-1.59
O=C(CN1CCCc2ccccc21)NCCc1ccc(F)cc1,i,i,i,i,-12.4,-6.52*
CCOC(=O)c1c(C)nc2ccccc2c1-c1ccccc1,i,i,i,i,-13.4,-5.93*
